For orientation: pIC50 means −log10 of the IC50, conventionally taken in molar units. Higher therefore signals a small IC50.

For 13 compounds, IC50 results are on record in ChEMBL document CHEMBL1130410, “19-nor-10-azasteroids: a novel class of inhibitors for human steroid 5alpha-reductases 1 and 2” (J Med Chem, 1997).

Experiment [1] concerns the target T1, 3-oxo-5-alpha-steroid 4-dehydrogenase 1 (Homo sapiens, UniProt P18405).
T1 sequence (P18405 whole entry): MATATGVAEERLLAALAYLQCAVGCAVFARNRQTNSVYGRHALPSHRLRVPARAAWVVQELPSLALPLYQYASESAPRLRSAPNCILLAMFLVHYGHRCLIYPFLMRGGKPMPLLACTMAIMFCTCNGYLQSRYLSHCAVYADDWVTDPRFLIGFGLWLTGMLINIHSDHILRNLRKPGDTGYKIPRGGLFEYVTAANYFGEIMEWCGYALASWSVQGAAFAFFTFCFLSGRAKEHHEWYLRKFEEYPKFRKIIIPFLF
Kind of experiment: (§1) Inhibitory activity against human 5-alpha Reductase-1 expressed in DU-145 cells. It is filed as cell-based. The gist of the method:
(§2)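 DU-145 cells (passage 60–90) were plated at 100 000 cells/well and left to adhere for 24 h. Inhibitors were prepared in ethanol, diluted in phenol-red-free MEM and tested at five doses, 10⁻⁹–10⁻⁵ M, with 5 nM [3H]androstenedione. After 6 h at 37 °C in 5% CO2, the medium was extracted with ethyl acetate and analysed by TLC and scintillation.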

The target in experiment [2] is T2, 3-oxo-5-alpha-steroid 4-dehydrogenase 2 (Homo sapiens, UniProt P31213).
T2 sequence (P31213 whole entry): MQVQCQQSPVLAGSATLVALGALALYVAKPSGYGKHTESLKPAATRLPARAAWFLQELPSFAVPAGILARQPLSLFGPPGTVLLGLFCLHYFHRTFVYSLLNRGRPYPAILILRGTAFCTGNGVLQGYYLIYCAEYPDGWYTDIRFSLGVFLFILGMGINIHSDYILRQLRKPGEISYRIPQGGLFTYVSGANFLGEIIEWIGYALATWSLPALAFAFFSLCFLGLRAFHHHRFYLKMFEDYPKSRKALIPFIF
Kind of experiment: Tested against 5 alpha R-2 on human prostate homogenate from surgically derived benign hyperplastic tissue in experiment 3. It is filed as tissue-based, Prostate gland. The gist of the method:
(§3)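 Benign hyperplastic human prostate tissue, stored at -80 °C, was homogenized near 0 °C in 50 mM TRIS pH 7.4 with salts, nicotinamide and sucrose, spun at 200g, and the combined supernatants were used. Homogenate (0.1 mg protein) was incubated with 30 nM testosterone (9% [3H]) and 0.3 mM NADPH for 30 min at 37 °C, with the inhibitor added alongside the substrate. Inhibitor range was 10⁻¹⁰–10⁻⁵ M. DHT conversion was read by TLC and scintillation, in duplicate.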

Experiment [3] deals with T2, 3-oxo-5-alpha-steroid 4-dehydrogenase 2. Kind of experiment: TInhibitory activity against 5-alpha Reductase-2 on human prostate homogenates from surgically derived benign hyperplastic tissue in experiment 2. The class given is tissue-based, Prostate gland. A digest of the protocol:
as §3

For experiment [4] the target is unchanged. Kind of experiment: Tested against 5 alpha R-2 on human prostate homogenate from surgically derived benign hyperplastic tissue in experiment 1. It is filed as tissue-based, Prostate gland. The gist of the method: as §3
Experiment [5] has the same target. Kind of experiment: Tested against 5 alpha R-2 on human prostate homogenate from surgically derived benign hyperplastic tissue in experiment 2. The class given is tissue-based, Prostate gland. The gist of the method: as §3
Experiment [6] shares this target. Kind of experiment: Inhibition against 5 alpha R-2 in human prostate homogenate compared with finasteride in experiment 1. The class given is tissue-based, Prostate gland. The gist of the method: as §3
For experiment [7] the target is unchanged. Kind of experiment: Inhibitory activity against 5-alpha Reductase-2 on human prostate homogenates from surgically derived benign hyperplastic tissue in experiment 1. It is filed as tissue-based, Prostate gland. The gist of the method: as §3
Experiment [8] shares this target. Kind of experiment: Inhibition against 5 alpha R-2 in human prostate homogenate compared with finasteride in experiment 2. The class given is tissue-based, Prostate gland. The gist of the method:
as §3

The target is the same in experiment [9]. Kind of experiment: Inhibition against 5 alpha R-2 in human prostate homogenate compared with finasteride in experiment 3. It is filed as tissue-based, Prostate gland. A digest of the protocol: as §3
Experiment [10] shares this target. Kind of experiment: Inhibition against 5 alpha R-2 in human prostate homogenate relative to finasteride. It is filed as tissue-based, Prostate gland.
Experiment [11] shares this target. Kind of experiment: Inhibitory activity against 5-alpha Reductase-2 on human prostate homogenates from surgically derived benign hyperplastic tissue. It is filed as tissue-based, Prostate gland. A digest of the protocol:
as §3

Experiment [12] concerns the target 3-oxo-5-alpha-steroid 4-dehydrogenase 1 (Homo sapiens, UniProt P18405). The description is as §1. It is filed as cell-based. A digest of the protocol:
as §2
This is another data set of the same source.

Structures are written as SMILES. pIC50: −log10 of the molar value. Several values for one entry are separate records, joined by “and”; a condition that tells them apart may be missing. Equal entries are not always repeated.

In the case of `CC(C)(C)NC(=O)[C@H]1CC[C@H]2C3=C(CC[C@]12C)N1CCC(=O)C=C1CC3.CC(C)(C)NC(=O)[C@H]1CC[C@H]2C3CCC4=CC(=O)CCN4C3=CC[C@]12C` (some centres not stated), the pIC50 was 6.90 in [1]; 6.82 in [2]; 6.91 in experiment [3]; 7.99 in experiment [4]; 8.14 in experiment [5]; 8.66 and 8.47 in experiment [6]. Moreover, the negative logarithm of the IC50 (pIC50) is 7.43 in [7]; 8.24 and 8.51 in experiment [8]; 8.37 in experiment [9].
In the case of `C[C@]12CC=C3[C@@H](CCC4=CC(=O)CCN43)C1CC[C@@H]2O.C[C@]12CCC3=C(CCC4=CC(=O)CCN43)C1CC[C@@H]2O` (some centres not stated), the negative logarithm of the IC50 (pIC50) in experiment [10] was 8.52; in experiment [11] it was 5.54.
In the same order, the values of `C[C@]12CC[C@H]3[C@@H](CCC4CC(=O)C=CN43)[C@@H]1CCC2=O` (some centres not stated) are 8.62 and 4.34.
`C[C@]12CC[C@H]3[C@@H](CC[C@H]4CC(=O)CCN43)[C@@H]1CCC2=O`: the negative logarithm of the IC50 (pIC50) in experiment [10] was 8.54; in [1], less than 4.00; in [11], less than 4.00.
Turning to `C=CC(=O)/C=C1/CCC2=C(CC[C@]3(C)C(=O)CC[C@@H]23)N1.C=CC(=O)/C=C1/CCC2C(=CC[C@]3(C)C(=O)CC[C@@H]23)N1` (some centres not stated), the pIC50 is 8.21 in experiment [10] and less than 4.00 in experiment [11].
Consider `C[C@]12CC[C@H]3[C@@H](CCC4=CC(=O)CCN43)[C@@H]1CC[C@@H]2O`, for which the negative logarithm of the IC50 (pIC50) in experiment [10] is 8.57; in experiment [1], 6.39; in experiment [11], 5.38.
As for `C[C@]12CC[C@H]3[C@@H](CCC4=CC(=O)CCN43)[C@@H]1CCC2=O`, the pIC50 is 8.46 in [10], 6.52 in [1] and 5.36 in experiment [11].
On to `CC(C)(C)NC(=O)[C@H]1CC[C@H]2[C@@H]3CCC4=CC(=O)CCN4[C@H]3CC[C@]12C`, for which the values for the negative-log IC50 (pIC50) in [10], in experiment [1] and in experiment [11] were 8.26, 5.95 and 6.34, respectively.
On to `C[C@]12CC=C3[C@@H](CCC4=CC(=O)CCN43)C1CCC2=O.C[C@]12CCC3=C(CCC4=CC(=O)CCN43)C1CCC2=O` (stereo in doubt; 4a), for which the pIC50 in experiment [10] was 8.47.
On to `C[C@]12CC=C3[C@@H](CCC4=CC(=O)CCN43)C1CCC2=O.C[C@]12CCC3=C(CCC4=CC(=O)CCN43)C1CCC2=O` (stereo in doubt; 4a:4b(5:1)), for which the values for the pIC50 in experiment [10], in experiment [1] and in [11] were 8.39, 6.58 and 5.34, respectively.
`C[C@]12CC=C3C4=C(CCC3[C@@H]1CCC2=O)NCCC4=O.C[C@]12CCC3=C(CCC4=C3C(=O)CCN4)[C@@H]1CCC2=O` (stereo in doubt; 27b) gave a pIC50 in [10] of 8.42.
Take `C[C@]12CC=C3C4=C(CCC3[C@@H]1CCC2=O)NCCC4=O.C[C@]12CCC3=C(CCC4=C3C(=O)CCN4)[C@@H]1CCC2=O` (stereo in doubt; 27c): the negative-log IC50 (pIC50) was 8.21 in [10], less than 4.00 in [1] and less than 4.00 in experiment [11].
As to `CC(C)(C)NC(=O)[C@H]1CC[C@H]2[C@@H]3CC[C@H]4NC(=O)C=C[C@]4(C)[C@H]3CC[C@]12C` [FINASTERIDE], the negative-log IC50 (pIC50) in experiment [12] was 7.38; in [11] it was 8.52.
